Consider six compounds from ChEMBL document CHEMBL1151702, “Using an aryl phenanthroimidazole moiety as a conjugated flexible intercalator to improve the hybridization efficiency of a triplex-forming oligonucleotide” (Bioorg Med Chem, 2008).

In general, Tm refers to the temperature at the midpoint of the melting transition.

Holding throughout (format): nucleic-acid assay
In assay [1] the test system is Nucleic Acid. Description: Binding affinity to synthetic oligonucleotide ON19 at 1.0 uM at pH 7.2 by thermal denaturation study. Put shortly:
(§1)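 Duplex melting: complementary strands at 1.0 µM each in 20 mM sodium cacodylate, 100 mM NaCl, 10 mM MgCl₂, at the pH of the line. Annealed at 80 °C for 5 min, then cooled to 5 °C and held 30 min. UV absorbance read at 260 nm with heating at 1.0 °C/min; Tm is the maximum of the first-derivative curve.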

The test system of assay [2] is Nucleic Acid. Description: Binding affinity to synthetic double stranded DNA D1 at 1.5 uM at pH 5.0 by thermal denaturation study. Put shortly:
(§2)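 Parallel triplex melting: target duplex assembled from strands at 1.0 µM each, TFO third strand added at 1.5 µM. Buffer 20 mM sodium cacodylate, 100 mM NaCl, 10 mM MgCl₂, at the pH of the line. Samples heated to 80 °C for 5 min, cooled to 5 °C and held 30 min. Absorbance read at 260 nm while heating at 1.0 °C/min; Tm taken as the first-derivative maximum.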

Assay [3] deals with Nucleic Acid. Description: Binding affinity to synthetic double stranded DNA D1 at 1.5 uM at pH 6.0 by thermal denaturation study. The gist of the method:
as §2

Assay [4] deals with Nucleic Acid. Description: Binding affinity to synthetic double stranded DNA D1 at 1.5 uM at pH 7.2 by thermal denaturation study. The gist of the method:
as §2

Assay [5] has as its system Nucleic Acid. Description: Binding affinity to synthetic double stranded DNA D2 at 1.5 uM at pH 6.0 by thermal denaturation study. The gist of the method: as §2
Assay [6] relates to Nucleic Acid. Description: Binding affinity to synthetic oligonucleotide ON20 at 1.0 uM at pH 7.0 by thermal denaturation study. The gist of the method:
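DNA/RNA antiparallel duplex: each strand at 1.0 µM in 10 mM sodium phosphate, 140 mM NaCl, 1 mM EDTA, pH 7.0. Heated to 80 °C for 5 min, cooled to 5 °C and held 30 min. Absorbance followed at 260 nm during a 1.0 °C/min temperature ramp; Tm is the first-derivative maximum.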

The subject of assay [7] is Nucleic Acid. Description: Binding affinity to synthetic oligonucleotide ON19 at 1.0 uM at pH 6.0 by thermal denaturation study. Put shortly:
as §1

The subject of assay [8] is Nucleic Acid. Description: Binding affinity to synthetic double stranded DNA D4 at 1.5 uM at pH 6.0 by thermal denaturation study. Put shortly: as §2
In assay [9] the test system is Nucleic Acid. Description: Binding affinity to synthetic oligonucleotide ON18 at 1.0 uM at pH 6.0 by thermal denaturation study. The gist of the method: as §1
Assay [10] concerns Nucleic Acid. Description: Binding affinity to synthetic double stranded DNA D3 at 1.5 uM at pH 6.0 by thermal denaturation study. The gist of the method:
as §2

Structures are written as SMILES.

`Cc1cn([C@H]2C[C@H](OP(=O)(O)OC[C@H]3O[C@@H](n4ccc(N)nc4=O)C[C@@H]3OP(=O)(O)OC[C@H]3O[C@@H](n4cc(C)c(=O)[nH]c4=O)C[C@@H]3OP(=O)(O)OC[C@H]3O[C@@H](n4cc(C)c(=O)[nH]c4=O)C[C@@H]3OP(=O)(O)OC[C@H]3O[C@@H](n4cc(C)c(=O)[nH]c4=O)C[C@@H]3O[PH](O)(O)OC[C@H]3O[C@@H](n4cc(C)c(=O)[nH]c4=O)C[C@@H]3OP(=O)(O)OC[C@H]3O[C@@H](n4cc(C)c(=O)[nH]c4=O)C[C@@H]3OP(=O)(O)OC[C@H]3O[C@@H](n4cc(C)c(=O)[nH]c4=O)C[C@@H]3O)[C@@H](COC[C@H](CCOc3ccc(-c4nc5c6ccccc6c6ccccc6c5[nH]4)c4ccccc34)OP(=O)(O)O[C@H]3C[C@H](n4cc(C)c(=O)[nH]c4=O)O[C@@H]3COP(=O)(O)O[C@H]3C[C@H](n4cc(C)c(=O)[nH]c4=O)O[C@@H]3COP(=O)(O)O[C@H]3C[C@H](n4ccc(N)nc4=O)O[C@@H]3COP(=O)(O)O[C@H]3C[C@H](n4ccc(N)nc4=O)O[C@@H]3COP(=O)(O)O[C@H]3C[C@H](n4ccc(N)nc4=O)O[C@@H]3COP(=O)(O)O[C@H]3C[C@H](n4ccc(N)nc4=O)O[C@@H]3CO)O2)c(=O)[nH]c1=O`: the Tm was found to be 46 °C with Nucleic Acid [1]; 55 °C in the assay with Nucleic Acid [2]; 40.5 °C with Nucleic Acid [3]; 18.5 °C with Nucleic Acid [4]; 16.5 °C with Nucleic Acid [5]; 49.5 °C with Nucleic Acid [6]. Also, the Tm in the assay with Nucleic Acid [7] is 46.5 °C; in the assay with Nucleic Acid [8] it was 25.5 °C; in the assay with Nucleic Acid [9], 21.5 °C; in the assay on Nucleic Acid [10], 21 °C.

In the case of `Cc1cn([C@H]2C[C@H](OP(=O)(O)OC[C@H]3O[C@@H](n4ccc(N)nc4=O)C[C@@H]3OP(=O)(O)OC[C@H]3O[C@@H](n4cc(C)c(=O)[nH]c4=O)C[C@@H]3OP(=O)(O)OC[C@H]3O[C@@H](n4cc(C)c(=O)[nH]c4=O)C[C@@H]3OP(=O)(O)OC[C@H]3O[C@@H](n4cc(C)c(=O)[nH]c4=O)C[C@@H]3O[PH](O)(O)OC[C@H]3O[C@@H](n4cc(C)c(=O)[nH]c4=O)C[C@@H]3OP(=O)(O)OC[C@H]3O[C@@H](n4cc(C)c(=O)[nH]c4=O)C[C@@H]3OP(=O)(O)OC[C@H]3O[C@@H](n4cc(C)c(=O)[nH]c4=O)C[C@@H]3O)[C@@H](COC[C@H](CCOc3ccc(-c4nc5c6ccccc6c6ccccc6c5[nH]4)cc3)OP(=O)(O)O[C@H]3C[C@H](n4cc(C)c(=O)[nH]c4=O)O[C@@H]3COP(=O)(O)O[C@H]3C[C@H](n4cc(C)c(=O)[nH]c4=O)O[C@@H]3COP(=O)(O)O[C@H]3C[C@H](n4ccc(N)nc4=O)O[C@@H]3COP(=O)(O)O[C@H]3C[C@H](n4ccc(N)nc4=O)O[C@@H]3COP(=O)(O)O[C@H]3C[C@H](n4ccc(N)nc4=O)O[C@@H]3COP(=O)(O)O[C@H]3C[C@H](n4ccc(N)nc4=O)O[C@@H]3CO)O2)c(=O)[nH]c1=O`, the Tm in the assay with Nucleic Acid [1] worked out at 50.5 °C; with Nucleic Acid [2] it was 59.5 °C; in the assay with Nucleic Acid [3] it was 46.5 °C; with Nucleic Acid [4], 26 °C; with Nucleic Acid [5], 23 °C; in the assay on Nucleic Acid [6], 53 °C. Further, the midpoint of thermal melting (Tm) came out at 50.5 °C in the assay with Nucleic Acid [7], 31.5 °C with Nucleic Acid [8], 31.5 °C in the assay on Nucleic Acid [9] and 29.5 °C in the assay with Nucleic Acid [10].

For the compound `Cc1cn([C@H]2C[C@H](OP(=O)(O)OC[C@H]3O[C@@H](n4ccc(N)nc4=O)C[C@@H]3OP(=O)(O)OC[C@H]3O[C@@H](n4cc(C)c(=O)[nH]c4=O)C[C@@H]3OP(=O)(O)OC[C@H]3O[C@@H](n4cc(C)c(=O)[nH]c4=O)C[C@@H]3OP(=O)(O)OC[C@H]3O[C@@H](n4cc(C)c(=O)[nH]c4=O)C[C@@H]3O[PH](O)(O)OC[C@H]3O[C@@H](n4cc(C)c(=O)[nH]c4=O)C[C@@H]3OP(=O)(O)OC[C@H]3O[C@@H](n4cc(C)c(=O)[nH]c4=O)C[C@@H]3OP(=O)(O)OC[C@H]3O[C@@H](n4cc(C)c(=O)[nH]c4=O)C[C@@H]3O)[C@@H](COC[C@H](COCc3ccc(C#Cc4ccc5ccc6cccc7ccc4c5c67)cc3)OP(=O)(O)O[C@H]3C[C@H](n4cc(C)c(=O)[nH]c4=O)O[C@@H]3COP(=O)(O)O[C@H]3C[C@H](n4cc(C)c(=O)[nH]c4=O)O[C@@H]3COP(=O)(O)O[C@H]3C[C@H](n4ccc(N)nc4=O)O[C@@H]3COP(=O)(O)O[C@H]3C[C@H](n4ccc(N)nc4=O)O[C@@H]3COP(=O)(O)O[C@H]3C[C@H](n4ccc(N)nc4=O)O[C@@H]3COP(=O)(O)O[C@H]3C[C@H](n4ccc(N)nc4=O)O[C@@H]3CO)O2)c(=O)[nH]c1=O`, the Tm came out at 45.5 °C in the assay on Nucleic Acid [1]; 59 °C in the assay with Nucleic Acid [2]; 45.5 °C with Nucleic Acid [3]; 28 °C with Nucleic Acid [4]; 27 °C in the assay with Nucleic Acid [5]; 46.5 °C in the assay with Nucleic Acid [7]. The Tm with Nucleic Acid [8] was 28.5 °C; in the assay with Nucleic Acid [9], 33.5 °C; in the assay on Nucleic Acid [10] it was 34.5 °C.

In the case of `Cc1cn([C@H]2C[C@H](OP(=O)(O)OC[C@H]3O[C@@H](n4cc(C)c(=O)[nH]c4=O)C[C@@H]3O[PH](O)(O)OC[C@H]3O[C@@H](n4cc(C)c(=O)[nH]c4=O)C[C@@H]3OP(=O)(O)OC[C@H]3O[C@@H](n4cc(C)c(=O)[nH]c4=O)C[C@@H]3OP(=O)(O)OC[C@H]3O[C@@H](n4cc(C)c(=O)[nH]c4=O)C[C@@H]3O)[C@@H](COC[C@H](CCOc3ccc(-c4nc5c6ccccc6c6ccccc6c5[nH]4)c4ccccc34)OP(=O)(O)O[C@H]3C[C@H](n4cc(C)c(=O)[nH]c4=O)O[C@@H]3COP(=O)(O)O[C@H]3C[C@H](n4ccc(N)nc4=O)O[C@@H]3COP(=O)(O)O[C@H]3C[C@H](n4cc(C)c(=O)[nH]c4=O)O[C@@H]3COP(=O)(O)O[C@H]3C[C@H](n4cc(C)c(=O)[nH]c4=O)O[C@@H]3COP(=O)(O)O[C@H]3C[C@H](n4cc(C)c(=O)[nH]c4=O)O[C@@H]3COP(=O)(O)O[C@H]3C[C@H](n4ccc(N)nc4=O)O[C@@H]3COP(=O)(O)O[C@H]3C[C@H](n4ccc(N)nc4=O)O[C@@H]3COP(=O)(O)O[C@H]3C[C@H](n4ccc(N)nc4=O)O[C@@H]3COP(=O)(O)O[C@H]3C[C@H](n4ccc(N)nc4=O)O[C@@H]3CO)O2)c(=O)[nH]c1=O`, the Tm with Nucleic Acid [1] amounted to 47.5 °C; in the assay on Nucleic Acid [3], 38.5 °C; in the assay on Nucleic Acid [4] it was 18.5 °C; in the assay on Nucleic Acid [5], 21 °C; in the assay with Nucleic Acid [6], 49.5 °C; in the assay with Nucleic Acid [7], 47.5 °C. Also, the values for the melting temperature (Tm) with Nucleic Acid [8], in the assay with Nucleic Acid [9] and in the assay with Nucleic Acid [10] were 26 °C, 19.5 °C and 22.5 °C, respectively.

Turning to `Cc1cn([C@H]2C[C@H](OP(=O)(O)OC[C@H]3O[C@@H](n4ccc(N)nc4=O)C[C@@H]3OP(=O)(O)OC[C@H]3O[C@@H](n4cc(C)c(=O)[nH]c4=O)C[C@@H]3OP(=O)(O)OC[C@H]3O[C@@H](n4cc(C)c(=O)[nH]c4=O)C[C@@H]3OP(=O)(O)OC[C@H]3O[C@@H](n4cc(C)c(=O)[nH]c4=O)C[C@@H]3O[PH](O)(O)OC[C@H]3O[C@@H](n4cc(C)c(=O)[nH]c4=O)C[C@@H]3OP(=O)(O)OC[C@H]3O[C@@H](n4cc(C)c(=O)[nH]c4=O)C[C@@H]3OP(=O)(O)OC[C@H]3O[C@@H](n4cc(C)c(=O)[nH]c4=O)C[C@@H]3O)[C@@H](COC[C@H](CCOc3ccc(-c4ncc[nH]4)c4ccccc34)OP(=O)(O)O[C@H]3C[C@H](n4cc(C)c(=O)[nH]c4=O)O[C@@H]3COP(=O)(O)O[C@H]3C[C@H](n4cc(C)c(=O)[nH]c4=O)O[C@@H]3COP(=O)(O)O[C@H]3C[C@H](n4ccc(N)nc4=O)O[C@@H]3COP(=O)(O)O[C@H]3C[C@H](n4ccc(N)nc4=O)O[C@@H]3COP(=O)(O)O[C@H]3C[C@H](n4ccc(N)nc4=O)O[C@@H]3COP(=O)(O)O[C@H]3C[C@H](n4ccc(N)nc4=O)O[C@@H]3CO)O2)c(=O)[nH]c1=O`, the Tm with Nucleic Acid [2] is 33 °C; with Nucleic Acid [3], 10.5 °C.

On to `Cc1cn([C@H]2C[C@H](OP(=O)(O)OC[C@H]3O[C@@H](n4cc(C)c(=O)[nH]c4=O)C[C@@H]3OP(=O)(O)OC[C@H]3O[C@@H](n4cc(C)c(=O)[nH]c4=O)C[C@@H]3OP(=O)(O)OC[C@H]3O[C@@H](n4ccc(N)nc4=O)C[C@@H]3OP(=O)(O)OC[C@H]3O[C@@H](n4cc(C)c(=O)[nH]c4=O)C[C@@H]3OP(=O)(O)OC[C@H]3O[C@@H](n4cc(C)c(=O)[nH]c4=O)C[C@@H]3OP(=O)(O)OC[C@H]3O[C@@H](n4cc(C)c(=O)[nH]c4=O)C[C@@H]3O[PH](O)(O)OC[C@H]3O[C@@H](n4cc(C)c(=O)[nH]c4=O)C[C@@H]3OP(=O)(O)OC[C@H]3O[C@@H](n4cc(C)c(=O)[nH]c4=O)C[C@@H]3OP(=O)(O)OC[C@H]3O[C@@H](n4cc(C)c(=O)[nH]c4=O)C[C@@H]3O)[C@@H](COP(=O)(O)O[C@H]3C[C@H](n4ccc(N)nc4=O)O[C@@H]3COP(=O)(O)O[C@H]3C[C@H](n4ccc(N)nc4=O)O[C@@H]3COP(=O)(O)O[C@H]3C[C@H](n4ccc(N)nc4=O)O[C@@H]3COP(=O)(O)O[C@H]3C[C@H](n4ccc(N)nc4=O)O[C@@H]3CO)O2)c(=O)[nH]c1=O`, for which the Tm in the assay with Nucleic Acid [1] is 49.5 °C; with Nucleic Acid [2], 55 °C; in the assay on Nucleic Acid [3], 28 °C; in the assay on Nucleic Acid [4] it was below 5 °C; in the assay on Nucleic Acid [5], below 5 °C; in the assay with Nucleic Acid [6], 52 °C. Moreover, the midpoint of thermal melting (Tm) is 49.5 °C in the assay on Nucleic Acid [7], below 5 °C in the assay on Nucleic Acid [8], 19 °C in the assay on Nucleic Acid [9] and below 5 °C with Nucleic Acid [10].
